# Activity calls are given as the source filed them.
# Experiments:
# [1] = biological target: T1, von Hippel-Lindau disease tumor suppressor/WD repeat-containing protein 5 (Homo sapiens, UniProt P61964+P40337); assay: PROTAC activity at VHL/WDR5 in human MIA PaCa-2 cells assessed as decrease in WDR5 protein by measuring degradation concentration incubated for 18 hrs by Western blotting analysis; assay type: cell-based
# Procedure, shortened: (§1)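 MIA PaCa-2 cells were grown in DMEM with 10% FBS and treated with a concentration series for 18 h. Total lysates were Western blotted for WDR5 against a tubulin loading control using fluorescent secondary antibodies. DC50 and Dmax were fitted from 4 independent experiments.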
# [2] = biological target: WD repeat-containing protein 5 (Homo sapiens, UniProt P61964); assay: Binding affinity to full-length N-terminal His-tagged WDR5 (unknown origin) expressed in Escherichia coli BL21 (DE3) cells assessed as dissociation constant by isothermal titration calorimetry
# Procedure, shortened: (§2)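 Inverse ITC was run with His-tagged VCB (pVHL54–213 co-expressed with EloB1–104 and EloC1–112) and E. coli BL21(DE3)-expressed WDR5, both purified by HisTrap and Superdex 200 gel filtration. Titrations were VCB into ligand, VCB into the ligand–WDR5 complex, and WDR5 into ligand. Three independent replicates were done, reported as mean ± SD, and the first injection was excluded from fitting.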
# [3] = biological target: T1, von Hippel-Lindau disease tumor suppressor/WD repeat-containing protein 5; assay: PROTAC activity at VHL/WDR5 in human MIA PaCa-2 cells assessed as maximal degradation of WDR5 protein incubated for 18 hrs by Western blotting analysis relative to control; assay type: cell-based; procedure, shortened: as §1
# [4] = biological target: T1, von Hippel-Lindau disease tumor suppressor/WD repeat-containing protein 5; assay: PROTAC activity at VHL/WDR5 in human HPAF-II cells assessed as hook effect upto 50 uM incubated for 18 hrs by Western blotting analysis; assay type: cell-based
# Procedure, shortened: (§3)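 Five PDAC lines (MIA PaCa-2 in DMEM; BxPC-3, HPAF-II, Panc10.05 and PANC-1 in RPMI 1640; all with 10% FBS) given DMSO or compound over a concentration range up to 50 μM for 18 h. Lysates immunoblotted for WDR5 against tubulin. For MIA PaCa-2, DC50 and Dmax were fitted from 4 independent experiments.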
# Panc1005 = assay: Growth inhibition of human Panc1005 cells incubated for 6 days by MTS assay; assay type: functional; conditions: Panc1005, 144 h, time 6 day
# Procedure, shortened: (§4)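 MTS read-out. PDAC cells seeded at 500 or 1000 per well and exposed to a compound concentration series for 6 days, with medium plus fresh compound replaced every 2 days. MTS incubated 0.5–2 h, absorbance read at 490 nm. Growth normalized to DMSO. Three independent experiments, mean ± SEM; GI50 by nonlinear regression.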
# [5] = Drug distribution in Swiss albino mouse plasma at 75 mg/kg,ip administration measured for 12 hrs by LC-MS/MS analysis; assay type: ADME, organism-based
# Procedure, shortened: (§5)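 Six male Swiss albino mice were each given one intraperitoneal dose of a solution formulation at 75 mg/kg. […] Plasma was quantified by LC–MS/MS (LLOQ 5.03 ng/mL), values are means of three mice per time point, and PK was derived by nonlinear regression.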
# [6] = biological target: T1, von Hippel-Lindau disease tumor suppressor/WD repeat-containing protein 5; assay: PROTAC activity at VHL/WDR5 in human PANC-1 cells assessed as degradation of WDR5 protein incubated for 18 hrs by Western blotting analysis; assay type: cell-based; procedure, shortened: as §3
# [7] = biological target: T1, von Hippel-Lindau disease tumor suppressor/WD repeat-containing protein 5; assay: PROTAC activity at VHL/WDR5 in human MIA PaCa-2 cells assessed as degradation of WDR5 protein at 1.5 uM incubated for 2 hrs by TMT-labeled mass spectrometry based quantitative proteomics assay; assay type: cell-based
# Procedure, shortened: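 TMT proteomics: MIA PaCa-2 cells given DMSO or 1.5 μM compound (2 h in the figure legend, 2.5 h in the methods). Cells lysed in 8 M urea pH 8.0, reduced with DTT, alkylated with iodoacetamide, then digested with LysC/trypsin overnight at 37 °C. Peptides TMT10plex-labelled and analyzed by MS. Cutoffs P < 0.01 and log2 fold change > 0.5, three biological replicates.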
# MIA PaCa-2 = assay: Growth inhibition of human MIA PaCa-2 cells incubated for 6 days by MTS assay; assay type: functional; conditions: MIA PaCa-2, 144 h, time 6 day; procedure, shortened: as §4
# HPAF-II = assay: Growth inhibition of human HPAF-II cells incubated for 6 days by MTS assay; assay type: functional; conditions: 144 h, time 6 day; procedure, shortened: as §4
# [8] = Cmax in Swiss albino mouse at 75 mg/kg,ip administration measured for 0.5 hrs by LC-MS/MS analysis; assay type: ADME, organism-based; set-up: time 0.5 hrs, dose 75 mg/kg, route ip; conditions: in vivo; procedure, shortened: as §5
# [9] = biological target: T1, von Hippel-Lindau disease tumor suppressor/WD repeat-containing protein 5; assay: PROTAC activity at VHL/WDR5 in human MIA PaCa-2 cells assessed as degradation of WDR5 protein at 0.5 uM incubated for 4 hrs in presence of carfilzomib by Western blotting analysis; assay type: cell-based
# Procedure, shortened: (§6)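 Rescue: MIA PaCa-2 cells pretreated for 2 h with 0.4 μM carfilzomib or with OICR-9429 at several concentrations, then given DMSO or 0.5 μM compound for a further 4 h. WDR5 immunoblotted against tubulin. Representative of at least two experiments.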
# PANC-1 = assay: Growth inhibition of human PANC-1 cells incubated for 6 days by MTS assay; assay type: functional; conditions: PANC-1, 144 h, time 6 day; procedure, shortened: as §4
# [10] = biological target: T1, von Hippel-Lindau disease tumor suppressor/WD repeat-containing protein 5; assay: PROTAC activity at VHL/WDR5 in human MIA PaCa-2 cells assessed as degradation of WDR5 protein at 0.1 uM by Western blotting analysis; assay type: cell-based; conditions: TDE = time-dependent effect
# Procedure, shortened: (§7)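 Time course: MIA PaCa-2 cells given DMSO or 0.1 μM compound and harvested at the indicated times. Lysates immunoblotted for WDR5, with tubulin as loading control. Representative of at least two independent experiments.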
# [11] = biological target: T1, von Hippel-Lindau disease tumor suppressor/WD repeat-containing protein 5; assay: PROTAC activity at VHL/WDR5 in human PANC-1 cells assessed as hook effect upto 50 uM incubated for 18 hrs by Western blotting analysis; assay type: cell-based; procedure, shortened: as §3
# [12] = biological target: T1, von Hippel-Lindau disease tumor suppressor/WD repeat-containing protein 5; assay: PROTAC activity at VHL/WDR5 in human Panc1005 cells assessed as hook effect upto 50 uM incubated for 18 hrs by Western blotting analysis; assay type: cell-based; procedure, shortened: as §3
# BXPC-3 = assay: Growth inhibition of human BXPC-3 cells incubated for 6 days by MTS assay; assay type: functional; conditions: BXPC-3, 144 h, time 6 day; procedure, shortened: as §4
# [13] = biological target: T1, von Hippel-Lindau disease tumor suppressor/WD repeat-containing protein 5; assay: PROTAC activity at VHL/WDR5 in human BXPC-3 cells assessed as hook effect upto 50 uM incubated for 18 hrs by Western blotting analysis; assay type: cell-based; procedure, shortened: as §3
# [14] = biological target: T1, von Hippel-Lindau disease tumor suppressor/WD repeat-containing protein 5; assay: PROTAC activity at VHL/WDR5 in human MIA PaCa-2 cells assessed as maximal degradation of WDR5 protein at 0.1 uM incubated for 24 hrs by Western blotting analysis; assay type: cell-based; procedure, shortened: as §7
# [15] = AUC (0 to last) in Swiss albino mouse at 75 mg/kg,ip administration measured for 0.5 to 12 hrs by LC-MS/MS analysis; assay type: ADME, organism-based; set-up: time upper 12 hrs, dose 75 mg/kg, time lower 0.5 hrs, route ip; conditions: in vivo; procedure, shortened: as §5
# [16] = biological target: T1, von Hippel-Lindau disease tumor suppressor/WD repeat-containing protein 5; assay: PROTAC activity at VHL/WDR5 in human MIA PaCa-2 cells assessed as degradation of WDR5 protein at 0.5 uM incubated for 4 hrs in presence of OICR-9429 by Western blotting analysis; assay type: cell-based; procedure, shortened: as §6
# [17] = biological target: T1, von Hippel-Lindau disease tumor suppressor/WD repeat-containing protein 5; assay: PROTAC activity at VHL/WDR5 in human MIA PaCa-2 cells assessed as degradation of WDR5 protein incubated for 18 hrs by Western blotting analysis; assay type: cell-based; procedure, shortened: as §3
# [18] = biological target: T1, von Hippel-Lindau disease tumor suppressor/WD repeat-containing protein 5; assay: PROTAC activity at VHL/WDR5 in human MIA PaCa-2 cells assessed as degradation of WDR5 protein at 1.5 uM incubated for 2 hrs by Western blotting analysis; assay type: cell-based
# Procedure, shortened: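 MIA PaCa-2 cells given DMSO or 1.5 μM compound for 2 h. Lysates prepared for proteomics were checked by WDR5 immunoblot.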
# [19] = biological target: T1, von Hippel-Lindau disease tumor suppressor/WD repeat-containing protein 5; assay: PROTAC activity at VHL/WDR5 in human MIA PaCa-2 cells assessed as hook effect upto 50 uM incubated for 18 hrs by Western blotting analysis; assay type: cell-based; procedure, shortened: as §3
# [20] = Toxicity in Swiss albino mouse assessed as clinical signs of toxicity at 75 mg/kg,ip observed after 0.5 to 12 hrs; assay type: organism-based; conditions: in vivo, time 0.5-12 hrs
# Procedure, shortened: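 Six male Swiss albino mice were given one intraperitoneal dose of a solution formulation at 75 mg/kg and observed for clinical signs during the 12 h PK sampling period (0.5–12 h).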
# [21] = biological target: T1, von Hippel-Lindau disease tumor suppressor/WD repeat-containing protein 5; assay: PROTAC activity at VHL/WDR5 in human BXPC-3 cells assessed as degradation of WDR5 protein incubated for 18 hrs by Western blotting analysis; assay type: cell-based; procedure, shortened: as §3
# [22] = Drug distribution in Swiss albino mouse plasma at 75 mg/kg,ip administration measured for 4 hrs by LC-MS/MS analysis; assay type: ADME, organism-based; procedure, shortened: as §5
# [23] = biological target: T1, von Hippel-Lindau disease tumor suppressor/WD repeat-containing protein 5; assay: PROTAC activity at VHL/WDR5 in human Panc1005 cells assessed as degradation of WDR5 protein incubated for 18 hrs by Western blotting analysis; assay type: cell-based; procedure, shortened: as §3
# [24] = Binding affinity to His-tagged VCB/full-length N-terminal His-tagged WDR5 (unknown origin) expressed in Escherichia coli BL21 (DE3) cells assessed as dissociation constant by isothermal titration calorimetry; set-up: species or system Homo sapiens; procedure, shortened: as §2
# [25] = biological target: T1, von Hippel-Lindau disease tumor suppressor/WD repeat-containing protein 5; assay: PROTAC activity at VHL/WDR5 in human HPAF-II cells assessed as degradation of WDR5 protein incubated for 18 hrs by Western blotting analysis; assay type: cell-based; procedure, shortened: as §3
# [26] = biological target: T1, von Hippel-Lindau disease tumor suppressor/WD repeat-containing protein 5; assay: PROTAC activity at VHL/WDR5 in human MIA PaCa-2 cells assessed as degradation of WDR5 protein at 0.1 uM incubated for 2 hrs by Western blotting analysis; assay type: cell-based; procedure, shortened: as §7
structure (smiles),measurement,setting,value
Cc1ncsc1-c1ccc(CNC(=O)[C@@H]2C[C@@H](O)CN2C(=O)[C@@H](NC(=O)CNC(=O)c2ccc(F)c(-c3ccc(N4C[C@@H](C)N(C)[C@@H](C)C4)c(NC(=O)c4c[nH]c(=O)cc4C(F)(F)F)c3)c2)C(C)(C)C)cc1,DC50,[1],92 nM
same,Kd,[2],122 nM
same,Emax,[3],73%
same,Activity,[4],inactive
same,GI50,Panc1005,14.3 µM
same,concentration at 12 h,[5],> 100 nM
same,Activity,[6],Dose-Dependent Effect
same,Activity,[7],Active
same,GI50,MIA PaCa-2,5.7 µM
same,GI50,HPAF-II,9.2 µM
same,Cmax,[8],5 µM
same,Activity,[9],inactive
same,GI50,PANC-1,32.7 µM
same,Activity,[10],Tde
same,Activity,[11],inactive
same,Activity,[12],inactive
same,GI50,BXPC-3,4 µM
same,Activity,[13],inactive
same,Activity,[14],Active
same,AUC(0-t),[15],7300 ng·h/mL
same,Activity,[16],Active
same,Activity,[17],Dose-Dependent Effect
same,Activity,[18],Active
same,Activity,[19],inactive
same,Activity,[20],Non-Toxic
same,Activity,[21],Dose-Dependent Effect
same,concentration at 4 h,[22],1000 nM
same,Activity,[23],Dose-Dependent Effect
same,Kd,[24],232 nM
same,Activity,[25],Dose-Dependent Effect
same,Activity,[26],Active

# — ChEMBL document CHEMBL5375970, “Discovery of Potent and Selective WDR5 Proteolysis Targeting Chimeras as Potential Therapeutics for Pancreatic Cancer” (J Med Chem, 2023)
